Structures are written as SMILES. Calls of active or inactive are those of the source. The calls are words filed in the database; no cut-off is given here.

The target of experiment [1] is T1, Delta-aminolevulinic acid dehydratase (Drosophila melanogaster, UniProt Q9VTV9).
T1 sequence (Q9VTV9 whole entry): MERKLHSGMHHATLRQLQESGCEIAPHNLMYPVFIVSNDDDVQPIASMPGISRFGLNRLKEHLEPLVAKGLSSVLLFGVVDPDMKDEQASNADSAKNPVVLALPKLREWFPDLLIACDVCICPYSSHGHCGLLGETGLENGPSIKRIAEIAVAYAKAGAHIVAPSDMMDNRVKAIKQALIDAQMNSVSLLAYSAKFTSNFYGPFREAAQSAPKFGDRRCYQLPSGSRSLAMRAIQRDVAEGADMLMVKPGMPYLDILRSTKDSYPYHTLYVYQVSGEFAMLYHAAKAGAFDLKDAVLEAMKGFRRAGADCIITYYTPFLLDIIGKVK
Briefly: Inhibition of Drosophila melanogaster recombinant PBGS using 5-ALA as substrate.

Experiment [2] has as its target Delta-aminolevulinic acid dehydratase (Pseudomonas aeruginosa (strain ATCC 15692 / PAO1 / 1C / PRS 101 / LMG12228)) (UniProt Q59643). As to the kind of experiment: Stimulation of Pseudomonas aeruginosa PAO1 recombinant PBGS using 5 mM 5-ALA as substrate assessed as change in enzyme affinity for Mg2+ at 10 to 10000 uM at pH 8 by buffer scan assay in presence of MgCl2. A digest of the protocol:
(§1)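 Mg2+ or substrate response curves recorded with and without wALADin1; VMAX, KM and Mg2+ affinity derived from the fits.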

For experiment [3] the target is unchanged. As to the kind of experiment: Stimulation of Pseudomonas aeruginosa PAO1 recombinant PBGS.
Experiment [4] shares this target. As to the kind of experiment: Stimulation of Pseudomonas aeruginosa PAO1 recombinant PBGS using 5 mM 5-ALA as substrate assessed as effect on Km at 50 to 200 uM at pH 8 by Michaelis-Menten plot analysis in presence of MgCl2. In short, it runs like this:
as §1

Experiment [5] addresses T2, Delta-aminolevulinic acid dehydratase, chloroplastic (Pisum sativum) (UniProt P30124).
T2 sequence (whole entry): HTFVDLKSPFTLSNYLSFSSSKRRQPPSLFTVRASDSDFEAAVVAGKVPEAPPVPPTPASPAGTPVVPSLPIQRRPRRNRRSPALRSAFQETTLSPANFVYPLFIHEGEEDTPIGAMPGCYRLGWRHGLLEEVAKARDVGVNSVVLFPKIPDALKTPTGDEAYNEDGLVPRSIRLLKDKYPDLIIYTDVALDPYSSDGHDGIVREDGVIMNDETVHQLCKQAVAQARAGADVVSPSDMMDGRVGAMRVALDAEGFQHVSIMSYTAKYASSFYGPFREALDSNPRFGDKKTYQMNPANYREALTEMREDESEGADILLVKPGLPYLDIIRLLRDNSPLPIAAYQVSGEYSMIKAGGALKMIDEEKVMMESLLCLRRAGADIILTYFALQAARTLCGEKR
Briefly: Partial competitive inhibition of Pisum sativum PBGS using 5-ALA as substrate at 6.25 to 100 uM in presence of MgCl2. To be noted: Lathyrus oleraceus.

Experiment [6] addresses Delta-aminolevulinic acid dehydratase (Pseudomonas aeruginosa (strain ATCC 15692 / PAO1 / 1C / PRS 101 / LMG12228)) (UniProt Q59643). As to the kind of experiment: Stimulation of Pseudomonas aeruginosa PAO1 recombinant PBGS using 5 mM 5-ALA as substrate at 50 to 200 uM at pH 8 by buffer scan assay in presence of KCl.
In experiment [7] the target is T3, Delta-aminolevulinic acid dehydratase (Escherichia coli (strain K12)) (UniProt P0ACB2).
T3 sequence (whole entry): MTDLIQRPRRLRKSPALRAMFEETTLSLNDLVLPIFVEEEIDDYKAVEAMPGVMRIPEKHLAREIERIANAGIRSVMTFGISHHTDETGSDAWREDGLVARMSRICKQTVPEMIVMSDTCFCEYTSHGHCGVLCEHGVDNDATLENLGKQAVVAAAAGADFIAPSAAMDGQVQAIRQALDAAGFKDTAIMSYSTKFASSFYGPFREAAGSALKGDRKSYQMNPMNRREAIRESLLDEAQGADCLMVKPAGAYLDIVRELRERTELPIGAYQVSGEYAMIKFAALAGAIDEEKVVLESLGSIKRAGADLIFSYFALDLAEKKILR
Briefly: Inhibition of Escherichia coli recombinant PBGS using 5-ALA as substrate at 50 to 200 uM at pH 7 to 8.5 by buffer scan assay in presence of KCl.

Experiment [8] addresses T2, Delta-aminolevulinic acid dehydratase, chloroplastic (Pisum sativum). Briefly: Non-competitive inhibition of Pisum sativum PBGS using 5-ALA as substrate at 6.25 to 100 uM. To be noted: Lathyrus oleraceus.
Experiment [9] deals with Delta-aminolevulinic acid dehydratase (Pseudomonas aeruginosa (strain ATCC 15692 / PAO1 / 1C / PRS 101 / LMG12228)) (UniProt Q59643). As to the kind of experiment: Stimulation of Pseudomonas aeruginosa PAO1 recombinant PBGS using 5 mM 5-ALA as substrate assessed as increase in Vmax at 50 to 200 uM at pH 8 by buffer scan assay in presence of 1 mM MgCl2 and 1 to 1000 mM KCl.
Delta-aminolevulinic acid dehydratase (Pseudomonas aeruginosa (strain ATCC 15692 / PAO1 / 1C / PRS 101 / LMG12228)), sequence (Q59643 whole entry): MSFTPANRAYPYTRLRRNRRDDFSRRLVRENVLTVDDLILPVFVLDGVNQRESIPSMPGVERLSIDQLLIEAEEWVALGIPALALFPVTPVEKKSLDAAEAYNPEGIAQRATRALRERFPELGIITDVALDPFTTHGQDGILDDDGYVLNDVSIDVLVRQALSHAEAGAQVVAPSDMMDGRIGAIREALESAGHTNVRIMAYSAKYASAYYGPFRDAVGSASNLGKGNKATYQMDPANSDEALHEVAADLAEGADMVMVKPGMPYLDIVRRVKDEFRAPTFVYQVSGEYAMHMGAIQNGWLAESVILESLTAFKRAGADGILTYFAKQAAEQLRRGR

In experiment [10] the target is T4, Delta-aminolevulinic acid dehydratase (Wolbachia sp. subsp. Brugia malayi (strain TRS)) (UniProt Q5GSR3).
T4 sequence (whole entry): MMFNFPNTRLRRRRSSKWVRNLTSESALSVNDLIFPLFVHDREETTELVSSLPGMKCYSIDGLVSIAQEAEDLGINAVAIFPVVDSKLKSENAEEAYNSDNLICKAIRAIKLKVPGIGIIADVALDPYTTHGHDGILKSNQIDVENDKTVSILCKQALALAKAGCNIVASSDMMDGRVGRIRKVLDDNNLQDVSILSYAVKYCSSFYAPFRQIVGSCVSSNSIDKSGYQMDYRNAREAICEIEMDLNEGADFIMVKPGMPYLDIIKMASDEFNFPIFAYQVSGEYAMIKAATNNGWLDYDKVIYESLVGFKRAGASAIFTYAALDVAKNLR
To be noted: 25 to 2500 uM.

Experiment [11] addresses Delta-aminolevulinic acid dehydratase (Pseudomonas aeruginosa (strain ATCC 15692 / PAO1 / 1C / PRS 101 / LMG12228)) (UniProt Q59643). Briefly: Inhibition of Pseudomonas aeruginosa PAO1 recombinant PBGS assessed as inhibition of octamer-inducing effect of K+ by nondenaturing PAGE analysis. A digest of the protocol:
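PaPBGS (3 μg) preincubated 20 min at 37 °C in assay buffer with 1 mM Mg2+, 100 mM K+ and wALADin1, no 5-ALA. Run on 7.5% nondenaturing PAGE at 4 °C for 15–20 h. Coomassie for oligomer state; in-gel activity with 500 μM 5-ALA stained with Ehrlich's reagent.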

Experiment [12] has the same target. Briefly: Competitive inhibition of Pseudomonas aeruginosa PAO1 recombinant PBGS using 0.2 mM 5-ALA as substrate assessed as increase in Km at 50 to 200 uM at pH 7.5 by Michaelis-Menten plot analysis in presence of MgCl2. A digest of the protocol:
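PaPBGS under "standard inhibitory" conditions (100 mM Tris-HCl pH 7.5, 1 mM MgCl2, no KCl). 5-ALA varied for substrate-response curves at several wALADin1 levels; KM and VMAX derived from the fits. Incubation at 36 °C.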

The test system of a further experiment is Toxoplasma gondii. Briefly: Stimulation of Toxoplasma gondii recombinant PBGS using 5-ALA as substrate relative to control. A digest of the protocol: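 Recombinant T. gondii PBGS (hemB in pET-21b, expressed in BL21 E. coli) at 250 nM subunit in 100 mM Tris-HCl pH 8.0, 1 mM MgCl2, 5 mM DTT, with 200 μM 5-ALA, 20 min at 36 °C. Porphobilinogen was read with Ehrlich's reagent, and turnover was kept at or below 30%.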

Experiment [13] deals with Delta-aminolevulinic acid dehydratase (Yersinia enterocolitica W22703, UniProt F4MUJ9). Briefly: Stimulation of Yersinia enterocolitica recombinant PBGS expressed in Escherichia coli using 5-ALA as substrate.
Delta-aminolevulinic acid dehydratase (Yersinia enterocolitica W22703, UniProt F4MUJ9), sequence (F4MUJ9 whole entry): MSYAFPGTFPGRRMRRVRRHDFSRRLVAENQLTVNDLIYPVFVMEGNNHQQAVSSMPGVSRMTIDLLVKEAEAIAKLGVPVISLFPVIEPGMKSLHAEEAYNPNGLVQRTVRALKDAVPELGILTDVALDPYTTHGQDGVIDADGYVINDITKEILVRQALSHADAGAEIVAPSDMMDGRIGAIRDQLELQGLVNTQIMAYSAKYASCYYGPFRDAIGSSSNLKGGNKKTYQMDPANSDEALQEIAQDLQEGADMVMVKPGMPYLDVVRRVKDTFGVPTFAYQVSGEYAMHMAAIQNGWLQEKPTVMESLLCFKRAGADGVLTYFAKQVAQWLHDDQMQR

In general, IC50 refers to the concentration that gives 50% inhibition. In general, EC50 refers to the concentration that produces a half-maximal response. For the compound `O=C(O)c1ccc2c(c1)nc(CCNC(=O)c1cccs1)n2Cc1cccc(C(F)(F)F)c1`, in experiment [1], the IC50 came out at 1110 µM. Further, the outcome in [2], in experiment [6] and in experiment [9] was Active. For the same compound, the Activity in experiment [3] was found to be 20%. For the same compound, the outcome in experiment [4] was inactive. In addition, the inhibition result in experiment [5], in experiment [7], in experiment [8], in [10] and in [12] was “Active” each time. For the same compound, in experiment [11], the inhibition result is “Dose-dependent effect”. In addition, in the experiment on Toxoplasma gondii, the Smax worked out at 128%. Further, the EC50 in experiment [13] was 66 µM.

The values are drawn from ChEMBL document CHEMBL3286371, “wALADin benzimidazoles differentially modulate the function of porphobilinogen synthase orthologs” (J Med Chem, 2014).
